Screening data (PubChem BioAssay)
SMARCA2 act: SMARCA2 function activation, primary screen. MG213 cells, MMTV-luciferase reporter, dexamethasone, overnight. activation, % at 9.1 µM. 370,000 tested, 1% active. AID 652017; in the data active = activation above about 7.8%;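 note: 0% = vehicle wells and 100% = reference activator wells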
MC4R antag cAMP: human MC4R antagonism in cAMP assay; MC4R-expressing cells, MTII-stimulated cAMP, LANCE TR-FRET; inhibition, % at 6.5 µM; AID 540295; P32245; 360,000 tested, 0.48% active;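 active = inhibition above its plate's cutoff, the mean of tested wells on that plate plus 3 SD, cut at about 29% in these data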;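 note: 0% = Melanotan II alone and 100% = Melanotan II plus saturating MCL0020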
Target sequence (P32245 whole entry, looked up): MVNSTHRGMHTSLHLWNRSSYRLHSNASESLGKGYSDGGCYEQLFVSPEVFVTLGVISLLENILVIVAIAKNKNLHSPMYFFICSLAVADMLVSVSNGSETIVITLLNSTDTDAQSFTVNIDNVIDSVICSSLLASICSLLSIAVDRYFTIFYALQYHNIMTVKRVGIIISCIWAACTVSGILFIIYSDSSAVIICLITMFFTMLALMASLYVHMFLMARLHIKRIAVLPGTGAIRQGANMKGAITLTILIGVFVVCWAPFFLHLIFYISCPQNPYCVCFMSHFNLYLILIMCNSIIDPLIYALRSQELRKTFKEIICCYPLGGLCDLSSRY
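material = U2OS cells stably expressing human melanocortin 4 receptor (MC4R) | also added = Melanotan II challenge | dosing = single nominal compound dose of 6.5 µM | detection = TR-FRET with Eu-cAMP and labeled anti-cAMP, 671 nm | replication = singlicate | timing = compound 30 min, challenge 1 h, detection 1 h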
MPTP inh: permeability transition pore inhibition | AID 602449 | inhibition, % at 10 µM | 360,000 tested, 1.4% active | isolated mouse mitochondria, Ca2+ swelling absorbance, 30 min;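 active = inhibition of 50% or more, scaled per plate between neutral and stimulator controls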;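 note: 0% = DMSO wells given calcium and 100% = 1 mM EGTA wells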
MC4R barr agon: human MC4R agonism via beta-arrestin; activation, % at 8.9 µM; 360,000 tested, 0.98% active; U2OS MC4R beta-arrestin complementation, luminescence; percent of melanotan II response, DMSO zero; AID 540308;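 active = activation above a per-plate cutoff, the mean activation of sample wells on that plate plus 3 SD, cut at about 8% in these data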
ATG4B inh: ATG4B (human) cysteine protease inhibition | Q9Y4P1 | AID 504462 | inhibition, % at 8.33 µM | 340,000 tested, 0.51% active | ATG4B cleavage of LC3-PLA2, NBD-HPC fluorescence, 1 h; in the data active = inhibition above about 40%
Rh123 counter: Rhodamine 123 counter-screen of mitochondrial pore hits; shares compounds with MPTP inh; isolated mitochondria, membrane potential, Rhodamine 123 fluorescence; inhibition, % at 10 µM; 5,000 tested, 78% active; AID 624504; in the data active = inhibition above about 22%;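 note: 0% = DMSO vehicle and 100% = positive control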
MPTP swell DR: dose response confirmation of mitochondrial permeability transition pore inhibitors | 780 tested, 58% active | shares compounds with MPTP inh | IC50, µM | isolated mitochondria swelling, absorbance; in the data active = IC50 below about 20 µM
MPTP counter DR: MPTP inhibitor counter-screen activity, dose response. 780 tested, 49% active. shares compounds with MPTP inh. IC50, µM. AID 651564. isolated mitochondria counterscreen, fluorescence read-out; in the data active = IC50 below about 80 µM
* marks the source's active call; other numbers are inactive results; i = inactive; . = not tested or not shown. Hits are enriched below; roughly 4.1% of the tested compounds scored in any of these assays.

SMILES	SMARCA2 act	MC4R antag cAMP	MPTP inh	MC4R barr agon	ATG4B inh	Rh123 counter	others
O=C(CSc1nnc(-c2cccs2)o1)c1cccc([N+](=O)[O-])c1	4	.	.	.	.	.
CCOC(=O)N/N=C/c1cccc(Cl)c1Cl	2	7	2	-1	-13	.
CC(C)(C)c1ccc(-c2cn(-c3ccc(Br)cc3)c3[n+]2CCCS3)cc1	-7	6	53*	0	5	99*
Cc1ccc(OCCC(=O)Nc2ccccc2C(=O)NC2CC2)cc1	0	9	1	4	7	.
CCOC(=O)c1ccc(NC(=S)Nc2ccc(C)cc2)cc1	-1	6	9	-3	-9	.
COCCCNCCOc1ccc(C(C)(C)c2ccccc2)cc1	-2	-9	97*	0	7	-7	MPTP swell DR=5.7*;MPTP counter DR=>80
COc1ccc(-c2nc3ccccn3c2NCc2ccc3c(c2)OCO3)cc1	3	8	1	0	-1	.
COc1ccc(CC(N)c2csc(NC(=O)Nc3cc(OC)ccc3OC)n2)cc1 (centres undefined)	-1	-4	3	0	.	.
COc1ccc(CCNc2ccc(N3C(=O)CC(C)C3=O)cc2[N+](=O)[O-])cc1OC (centres undefined)	-8	-8	96*	-2	6	82*
C[C@@H]1COc2cc(NCCO)ccc2S(=O)(=O)N1	-2	.	.	.	.	.
O=C(OCc1cn(Cc2ccc(Cl)cc2)nn1)N1CCOCC1	-1	.	.	.	.	.
Fc1ccc(NC(=S)Nc2ccccc2N2CCOCC2)cc1Cl	0	4	100*	-2	3	98*
Fc1ccc(NC(=S)Nc2cc(-c3ccccc3)[nH]n2)cc1Cl	-8	24	66*	4	24	82*
CC(C)(C)c1ccc(C(=O)c2c[nH]c(C(=O)NCC3CCCO3)c2)cc1 (centres undefined)	1	9	70*	-1	4	12	MPTP swell DR=i;MPTP counter DR=27*
COC(=O)[C@]12C[C@H](CC(=O)N3CCC(c4ccccc4)CC3)C(=O)N(Cc3cccc4ccccc34)C1=C[C@H](COCc1ccccc1)O[C@@H]2C	-4	.	.	.	.	.
COC(=O)[C@]12C[C@H](CC(=O)NCc3ccccc3)C(=O)N(Cc3ccccc3)C1=C[C@H](C1CCCC1)O[C@@H]2C	-4	.	.	.	.	.
Cc1ccc(S(=O)(=O)Nc2ccc3nc(N)sc3c2)cc1	-4	5	85*	0	-10	38*
COC(=O)[C@]12C[C@H](CC(=O)NCCCN3CCCC3=O)C(=O)N(Cc3ccco3)C1=C[C@H](C(C)C)O[C@@H]2C1CC1	-2	.	.	.	.	.
O=C(CCN1C(=O)/C(=C/c2ccccc2)SC1=S)NNC(=O)c1cccnc1	-3	-3	88*	8.8*	-2	74*
CC1(C)Oc2ccc(C(=O)NCCCN3CCCC3)cc2NC1=O	4	.	.	.	.	.
Cc1nn(C)c(C)c1NC(=O)Nc1ccc(Cl)c(Cl)c1	0	2	102*	0	1	88*
COC(=O)[C@]12C[C@H](CC(=O)NCC3CCCCC3)C(=O)N(Cc3ccc4c(c3)OCO4)C1=C[C@H](C(C)C)O[C@@H]2C1CC1	-2	.	.	.	.	.
CCOC(=O)[C@]12CCCCC/C=C\1N(Cc1ccc(OC)cc1)C(=O)[C@H]2CC(=O)NCC12CC3CC(CC(C3)C1)C2	-4	.	.	.	.	.
NS(=O)(=O)c1ccc(OCCCN2CCC(C(O)(c3ccccc3)c3ccccc3)CC2)cc1	-1	.	.	.	.	.
Cc1cc2sc3ccccc3c(=O)c2c(C)c1O	2	22	3	0	8	.
SMILES	SMARCA2 act	MC4R antag cAMP	MPTP inh	MC4R barr agon	ATG4B inh	Rh123 counter	others
FC(F)(F)c1cc(-c2ccccc2)nc(N2CCCCC2)n1	1	-2	67*	1	5	-2	MPTP swell DR=i;MPTP counter DR=>80
O=c1cc(-c2ccccc2)nc2cc(-c3ccco3)[nH]n12	-2	-8	0	-1	-3	.
CN(Cc1ccc(F)cc1)S(=O)(=O)c1nnc(NC(=O)c2ccccc2Br)s1	-5	2	60*	-2	36	71*
CC1=NN(c2ccccc2)C(=O)C1=Cc1ccccc1	-4	5	11	-1	.	.
Cc1cc(SCC(=O)N/N=C/c2ccc(O)cc2O)nc2ccccc12	-3	0	68*	0	-2	71*
C#CCNc1cccc2c1S(=O)(=O)N[C@H](C)CO2	-2	.	.	.	.	.
COc1ccc(S(=O)(=O)Nc2ccc(Cc3ccncc3)cc2)cc1OC	-5	5	66*	0	-11	78*
Cn1c(=O)c2[nH]c(SCC(=O)NCCc3cccc(F)c3)nc2n(C)c1=O	-3	.	.	.	.	.
CCOC(=O)CC[C@@H]1CC[C@]2(CCCN(Cc3ccc(Cl)cc3)C2)O1	0	.	.	.	.	.
Clc1ccc2c(N/N=C/c3cccc(Br)c3)ccnc2c1	-1	6	62*	0	38	94*
CC(c1ccco1)N(C(=O)Nc1ccc(Cl)cc1)c1ccccn1 (centres undefined)	1	-2	85*	2	-2	98*
CO/N=C/c1ccc(N2CCN(C(=O)c3ccc(Cl)cc3Cl)CC2)c([N+](=O)[O-])c1	-6	7	78*	-1	-1	60*
CCOC(=O)[C@]12CCCC=C1N(CCC1=CCCCC1)C(=O)[C@H](CC(=O)NCc1ccccc1)C2	-3	.	-2	.	.	.
CC(=O)Nc1ccc(CN(C)c2c(C)nc3ccc(C(=O)N4CCN(C(=O)c5ccco5)CC4)cn23)cc1	1	4	-2	0	.	.
Cc1nn(CC(=O)NCCCN2CCC(Cc3ccccc3)CC2)c(=O)c2cc(-c3ccccc3)nn12	2	3	74*	0	-8	-6	MPTP swell DR=i;MPTP counter DR=>80
O=C(CNC(=S)NC(=O)c1cccs1)c1ccccc1	2	-12	2	-1	9	.
Cc1ccc2nc(-c3ccc(NS(=O)(=O)c4ccccc4)cc3)sc2c1	1	14	-7	5	-1	.
O=C(CSc1nnc2ccccn12)Nc1ccccc1Cl	-3	9	-2	-1	-1	.
COC(=O)C[C@@H]1CC[C@H]2[C@H](COc3ccc(NC(=O)Nc4ccc(Cl)cc4)cc3C(=O)N2C)O1	-3	.	.	.	.	.
Cc1ccc(C(NC(=O)C2CCCCC2)c2c(O)ccc3ccccc23)cc1 (centres undefined)	-5	8	99*	2	-10	80*
CSCCC(NC(=O)c1ccc(Cl)cc1)C(=O)OCC(=O)Nc1ccc(C#N)cc1 (centres undefined)	-1	6	50*	0	-6	44*
Cc1ccc(S(=O)(=O)Nc2ccc(NC(=O)Nc3cccc(C(F)(F)F)c3)cc2)cc1	-2	14	98*	9.2*	16	61*
O=C(/C=C/c1ccco1)Oc1cc(Br)cc(/C=N/NC(=O)c2ccccc2O)c1	-3	0	66*	2	27	63*
O=C(NCc1ccc(F)c(F)c1)c1ccc(-c2ccc(F)c(F)c2)c2ccoc12	-4	4	0	1	.	.
Cc1cccc2cc(/C=N/Nc3ccc(C(=O)O)cc3)c(Cl)nc12	6	21	0	-2	11	.
O=C1C2CC=CCC2C(=O)N1c1ccc(NCCc2ccc(O)cc2)c([N+](=O)[O-])c1 (centres undefined)	-5	9	91*	-2	-14	76*
